The source of these data is paper PMC4168015 (Journal of biomolecular screening, 2013).

By IC50 is commonly meant the concentration that gives 50% inhibition. For orientation: GI50 means the concentration giving 50% growth inhibition. As a reminder, the Kd is a measure of binding affinity in units of concentration.

“Also recorded” adds a separate entry of the source. Where two headings read alike, the source gives them in different places. Some results are limits rather than exact numbers.

One test has as its target Skp2-Cks1 interaction (Homo sapiens, UniProt P61024+Q13309). Nature of the test: AlphaScreen assay for Skp2-Cks1 interaction. Type of test: binding. (Alpha assays give light when donor and acceptor beads are brought close together.)
In test [1] the target is SCF^Skp2 (E3) ubiquitination of p27 (Homo sapiens, UniProt Q13309). Nature of the test: In vitro p27 ubiquitination assay. The test is classed as biochemical. A digest of the protocol:
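Mouse p27 translated in rabbit reticulocyte lysate with [35S]-methionine and phosphorylated by recombinant CDK2–cyclin E. It was then mixed with 100 nM E1, 200 nM His-Cdc34, 100 nM SCFSkp2, 50 nM Cks1, 10 μM ubiquitin, 10 μM methylated ubiquitin, ATP regeneration system, 1 μM ubiquitin aldehyde and 1 μM MG132. Run 30 min, 30 °C; products read by SDS-PAGE/phosphorimager. Test compound 40 μM.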

Test [2] deals with mink lung epithelial cell line stably expressing GFP-p27. Nature of the test: GFP-p27 stabilization in mink lung epithelial cell line. The test is classed as cell-based. The conditions noted are these: for endogenous p27 level: mink lung epithelial cell line; for stabilization of GFP-p27: mink lung epithelial cell line stably expressing GFP-p27.
The test system of the next test is p210^bcr-abl. The note with it: read-out: IC50 against p210^bcr-abl in vitro; cited from earlier work.
Another test concerns K562 leukemia cell lines. The note with it: read-out: GI50 against K562 leukemia cell lines; cited from earlier work.
Test [3] deals with Cks1 (Homo sapiens) (UniProt P61024). The note with it: cited from earlier work.
Chain of Cks1 (Homo sapiens) (P61024 2-79): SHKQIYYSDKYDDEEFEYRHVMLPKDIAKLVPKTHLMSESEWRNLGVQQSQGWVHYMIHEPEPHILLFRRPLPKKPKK
Test [4] shares this target. Nature of the test: ITC. The conditions noted are these: cited from earlier work.
Where [5] appears, read: read-out: Inhibition of Skp2-Cks1 IC50, AlphaScreen, GST-Skp2/Skp1 20 nM, Cks1 200 nM.
[6] abbreviates: read-out: p27 Ub IC50, in vitro p27 ubiquitination.

Chain of Skp2 (Q13309 whole entry): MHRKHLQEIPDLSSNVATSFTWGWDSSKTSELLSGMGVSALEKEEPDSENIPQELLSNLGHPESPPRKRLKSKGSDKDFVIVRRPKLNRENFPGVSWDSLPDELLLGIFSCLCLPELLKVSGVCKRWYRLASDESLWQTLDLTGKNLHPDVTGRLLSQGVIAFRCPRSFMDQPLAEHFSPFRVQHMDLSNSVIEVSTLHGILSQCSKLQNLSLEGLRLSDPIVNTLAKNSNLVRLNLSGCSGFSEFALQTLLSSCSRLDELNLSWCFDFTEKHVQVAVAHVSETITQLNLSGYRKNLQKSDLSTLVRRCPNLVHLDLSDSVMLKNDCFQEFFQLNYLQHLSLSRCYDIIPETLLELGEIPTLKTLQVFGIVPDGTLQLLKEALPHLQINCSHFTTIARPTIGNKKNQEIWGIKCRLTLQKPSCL

On to `COC(=O)c1ccc(CCc2cc(O)ccc2O)cc1` [NSC681152], for which the “effect on Skp2-Cks1 interaction (in words)” value on Skp2-Cks1 interaction (AlphaScreen) is listed as “blocked the Skp2-Cks1 interaction at low μM concentrations”. The 50% inhibitory concentration (IC50) at Skp2-Cks1 interaction (setting [5]) is 75.6 ± 6.8 µM; in test [1] (setting [6]) it was about 80 µM; in the test with p210^bcr-abl, 2.64 µM. Further, in test [1], the “effect on p27 ubiquitination in vitro (in words)” value (“effect on p27 ubiquitination” below) is on record as “impeded p27 polyubiquitination in a dose-dependent manner; also recorded: inhibited p27 ubiquitination in vitro”. In addition, the “endogenous p27 level” value in test [2] was “increases only marginally”. The “stabilization of GFP-p27” value in test [2] is recorded as “dose-dependent stabilization”. Moreover, in the test with K562 leukemia cell lines, the GI50 is 18.5 µM.
Compound `O=C1C=CC(=O)C=C1` [BQ, 1,4-benzoquinone, reference compound] returned an IC50 at Skp2-Cks1 interaction of 626 ± 65.7 µM. In addition, on Skp2-Cks1 interaction (AlphaScreen), the “effect on Skp2-Cks1 interaction (in words)” value was “no effect”. In test [1], the IC50 is over 300 µM and the “effect on p27 ubiquitination” value is “no effect”.
As to `CCCCC(=O)c1ccc(OC)c(C)c1` [Compound Q857], the “effect on Skp2-Cks1 interaction (in words)” value at Skp2-Cks1 interaction (AlphaScreen) is “blocked the Skp2-Cks1 interaction at low μM concentrations”. For the same compound, the values for the IC50 (on Skp2-Cks1 interaction (setting [5]); in test [1] (setting [6])) were 71 ± 4.4 µM and about 15 µM, respectively. The “effect on p27 ubiquitination” value in test [1] is recorded as “inhibited p27 ubiquitination in vitro”.
For Skp2 (from UniProt Q13309), the Kd with Cks1 (Homo sapiens) [3] is 0.14 µM; in the test with Cks1 (Homo sapiens) [4], 0.014 µM.
For the compound `Cc1cc(O)ccc1O` [MHQ, methylhydroquinone, reference compound], inhibition against Skp2-Cks1 interaction was half-maximal at 434 ± 39.5 µM (IC50). In addition, the “effect on Skp2-Cks1 interaction (in words)” value on Skp2-Cks1 interaction (AlphaScreen) was “no effect”. For the same compound, in test [1], the IC50 is over 300 µM and the “effect on p27 ubiquitination” value is listed as “no effect”.
For the compound `CCCCC(=O)c1ccc(OC)c(C)c1` [Compound E857], the IC50 at Skp2-Cks1 interaction (setting [5]) was 8310 ± 1460 µM; in test [1] (setting [6]) it was over 300 µM.
With `O=C(OCC12CC3CC(CC(C3)C1)C2)c1ccc(NCc2cc(O)ccc2O)cc1` [Compound 857], on Skp2-Cks1 interaction (AlphaScreen), the “effect on Skp2-Cks1 interaction (in words)” value was “blocked the Skp2-Cks1 interaction at low μM concentrations”. In addition, the IC50 at Skp2-Cks1 interaction (setting [5]) was 36 ± 6.2 µM; in test [1] (setting [6]) it was about 30 µM; in the test with p210^bcr-abl, 12.6 µM. In addition, the “effect on p27 ubiquitination” value in test [1] (listed as NSC689857) is “impeded p27 polyubiquitination in a dose-dependent manner; also recorded: inhibited p27 ubiquitination in vitro”. For the same compound, the “endogenous p27 level” value in test [2] is reported as “increases only marginally”. Further, the “stabilization of GFP-p27” value in test [2] is given as “dose-dependent stabilization”. The 50% growth inhibitory concentration (GI50) in the test on K562 leukemia cell lines was 12.8 µM.
For `CCCCC(=O)c1ccc(OC)c(C)c1` [Compound A857], the IC50 is 1090 ± 189 µM on Skp2-Cks1 interaction (setting [5]) and over 300 µM in test [1] (setting [6]).
